For orientation: IC50 means the midpoint of a concentration-inhibition curve. In general, MIC refers to the least concentration at which growth counts as inhibited.

The results in this text go back to ChEMBL document CHEMBL1141490, “Synthesis and evaluation of PSSRI-based inhibitors of Staphylococcus aureus multidrug efflux pumps” (Bioorg Med Chem Lett, 2008).

Values after ≈ are worked out from the molar mass of the structure shown.

Test [1] relates to Staphylococcus aureus. The test is described as follows: Inhibition of NorA-mediated efflux in Staphylococcus aureus K2361. The format is functional, organism-based.
Test [2] deals with Staphylococcus aureus. The test is described as follows: Antimicrobial activity against Staphylococcus aureus K1902. The format is functional.
Test [3] relates to Staphylococcus aureus. The test is described as follows: Inhibition of MepA efflux pump in Staphylococcus aureus K2886 at 1/2 MIC assessed as fold reduction in ethidium bromide minimum inhibitory concentration.
The test system of test [4] is Staphylococcus aureus. The test is described as follows: Antimicrobial activity against Staphylococcus aureus K2361 over expressing NorA efflux pump. The format is functional.
In test [5] the test system is Staphylococcus aureus. The test is described as follows: Inhibition of NorA efflux pump in Staphylococcus aureus K2361 at 1.58 uM MIC assessed as fold reduction in ethidium bromide minimum inhibitory concentration. Type of test: functional.
Test [6] concerns Staphylococcus aureus. Description: Antimicrobial activity against Staphylococcus aureus K2886 over expressing MepA efflux pump. Type of test: functional.
In test [7] the test system is Escherichia coli. Description: Antimicrobial activity against Escherichia coli K2201. The format is functional.
The test system of test [8] is Pseudomonas aeruginosa. Description: Antimicrobial activity against Pseudomonas aeruginosa K3082. The format is functional.
Test [9] deals with Staphylococcus aureus. Description: Antimicrobial activity against Staphylococcus aureus K2885. Type of test: functional.
The test system of test [10] is Pseudomonas aeruginosa. Description: Antimicrobial activity against Pseudomonas aeruginosa K2184 over expressing MexB efflux pump. Type of test: functional.
Test [11] deals with Staphylococcus aureus. The test is described as follows: Inhibition of NorA efflux pump in Staphylococcus aureus K2361 at 0.50 assessed as fold reduction in ethidium bromide minimum inhibitory concentration. On the set-up: concentration or dose not given beside the values. Type of test: functional.
Test [12] concerns Staphylococcus aureus. The test is described as follows: Inhibition of MepA efflux pump in Staphylococcus aureus K2886 at 1.58 uM MIC assessed as fold reduction in ethidium bromide minimum inhibitory concentration. Type of test: functional.
In test [13] the test system is Escherichia coli. Description: Antimicrobial activity against Escherichia coli K2203 over expressing AcrB efflux pump.
For test [14], the system named is Staphylococcus aureus. The test is described as follows: Inhibition of MepA-mediated efflux in Staphylococcus aureus K2886. Type of test: functional, organism-based. In short, it runs like this: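 Efflux from MepA-overexpressing S. aureus K2886, done in duplicate. Reported as mean total efflux over a 5 min time course.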
Test [15] concerns Staphylococcus aureus. The test is described as follows: Inhibition of MepA efflux pump in Staphylococcus aureus K2886 at 4.16 uM assessed as fold reduction in ethidium bromide minimum inhibitory concentration. The format is functional.
The subject of test [16] is Staphylococcus aureus. Description: Inhibition of NorA efflux pump in Staphylococcus aureus K2361 at 8.32 uM assessed as fold reduction in ethidium bromide minimum inhibitory concentration. The format is functional.
The test system of test [17] is Staphylococcus aureus. Description: Inhibition of MepA efflux pump in Staphylococcus aureus K2886 at 0.39 uM assessed as fold reduction in ethidium bromide minimum inhibitory concentration. Type of test: functional. In short, it runs like this: (§1)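 Ethidium bromide MIC was determined for the pump-expressing S. aureus strain, alone and with the efflux inhibitor added at 1/4 or 1/2 of the inhibitor's own MIC against that strain. Potentiation is expressed as fold lowering of the ethidium bromide MIC. Parent strains SA-K1902 and SA-K2885 were tested in the same way at 1/2 MIC.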

For test [18], the system named is Staphylococcus aureus. Description: Inhibition of NorA efflux pump in Staphylococcus aureus K2361 at 0.79 uM MIC assessed as fold reduction in ethidium bromide minimum inhibitory concentration. Type of test: functional. The gist of the method: as §1
The test system of test [19] is Staphylococcus aureus. Description: Inhibition of MepA efflux pump in Staphylococcus aureus K2886 at 4.1 uM MIC assessed as fold reduction in ethidium bromide minimum inhibitory concentration. Type of test: functional.
Test [20] has as its system Staphylococcus aureus. Description: Inhibition of MepA efflux pump in Staphylococcus aureus K2886 at 0.50 uM assessed as fold reduction in ethidium bromide minimum inhibitory concentration. The format is functional.
For test [21], the system named is Staphylococcus aureus. The test is described as follows: Inhibition of NorA efflux pump in Staphylococcus aureus K2361 at 8.21 uM MIC assessed as fold reduction in ethidium bromide minimum inhibitory concentration. Type of test: functional.

`c1ccc(NC[C@H]2CCCNC2)cc1` had an IC50 in [1] of more than 50 µM.
With `Fc1ccc([C@@H]2CCNC[C@H]2/C=C/c2cc(Br)ccc2Cl)cc1`, the MIC stood at 25 µg/mL (≈ 63.3 µM) in [2]; 25 µg/mL (≈ 63.3 µM) in test [4]; 25 µg/mL (≈ 63.3 µM) in test [6]; 100 µg/mL (≈ 253 µM) in [7]; 100 µg/mL (≈ 253 µM) in [8]; 25 µg/mL (≈ 63.3 µM) in [9]. Further, the minimum inhibitory concentration (MIC) in test [10] and in test [13] was 100 µg/mL (≈ 253 µM) in each case. Besides, the Fold change in test [3] is reported as more than 32; in test [5], 16; in test [11] it was 64; in test [12], 4. Further, the IC50 in test [1] was less than 10 µM; in test [14] it was 20 µM.
The molecule `c1ccc(SC[C@H]2CCCNC2)cc1` showed an IC50 in [1] of more than 50 µM.
The same measure, in the same setting: under `c1ccc(OC[C@H]2CCCNC2)cc1` stands more than 50 µM.
For `Clc1ccc(Br)cc1/C=C/[C@H]1CCCNC1`, the MIC in test [2] was 100 µg/mL (≈ 333 µM); in test [4] it was 100 µg/mL (≈ 333 µM); in test [6], 50 µg/mL (≈ 166 µM); in [7], 50 µg/mL (≈ 166 µM); in test [8] it was 100 µg/mL (≈ 333 µM); in [9], 100 µg/mL (≈ 333 µM). Besides, the MIC in test [10] and in [13] was 100 µg/mL (≈ 333 µM) throughout. Further, the Fold change in test [3] is listed as 16; in test [15] it was 4; in test [16] it was 64; in test [11] it was more than 128. In addition, the IC50 in test [1] was 45 µM; in [14], less than 10 µM.
On to `Fc1ccc([C@@H]2CCNC[C@H]2COc2ccccc2)cc1`, for which, in test [1], the IC50 turned out to be 22 µM.
With `Fc1ccc([C@@H]2CCNC[C@H]2COc2cc(Br)ccc2Cl)cc1`, the Fold change in test [17] was 4; in test [3], 8; in test [18], 4; in test [11] it was 32. Further, the MIC in test [2] worked out at 12.5 µg/mL (≈ 31.4 µM); in test [4] it was 12.5 µg/mL (≈ 31.4 µM); in test [6], 6.25 µg/mL (≈ 15.7 µM); in [7] it was 25 µg/mL (≈ 62.7 µM); in test [8] it was 100 µg/mL (≈ 251 µM); in test [9], 6.25 µg/mL (≈ 15.7 µM). In addition, the results for the MIC in test [10] and in test [13] were 100 µg/mL (≈ 251 µM) and 50 µg/mL (≈ 125 µM), respectively. Besides, the results for the IC50 in test [1] and in test [14] were less than 10 µM and 13 µM, respectively.
The molecule `COc1ccc(OC[C@H]2CCCNC2)cc1` returned an IC50 in test [1] of more than 50 µM.
Regarding `Clc1ccc(Br)cc1OC[C@H]1CCCNC1`, the MIC is 100 µg/mL (≈ 328 µM) in [2]; more than 100 µg/mL in [4]; more than 100 µg/mL in test [6]; 100 µg/mL (≈ 328 µM) in [7]; 100 µg/mL (≈ 328 µM) in test [8]; 100 µg/mL (≈ 328 µM) in [9]. In test [10], the MIC amounted to 100 µg/mL (≈ 328 µM). The values for the IC50 in test [1] and in test [14] were 40 µM and less than 10 µM, respectively. The Fold change in test [19] worked out at 2; in test [20], 8; in test [21], 16; in test [11] it was 64.
On to `Fc1ccc([C@@H]2CCNC[C@H]2CNc2ccccc2)cc1`, for which, in [1], the IC50 was more than 50 µM.
`Fc1ccc([C@@H]2CCNC[C@H]2COc2ccc3c(c2)OCO3)cc1` [PAROXETINE]: the IC50 in test [1] is 15 µM; in test [14], less than 10 µM.
In turn, `Fc1ccc([C@@H]2CCNC[C@H]2CSc2ccccc2)cc1` showed an IC50 in test [1] of 18 µM.
